≈ marks a conversion by molar mass, not a printed value. Calls of active or inactive are those of the source. No cut-off for these calls is given here.
Columns and labels:
[1] = system: Uromyces appendiculatus; experiment: Fungicidal activity against Uromyces appendiculatus inoculated in Phaseolus vulgaris placed in growth room after 24 hr incubation assessed as direct protection after 6 to 10 days; type: functional
How it was run: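 Bean plants grown at 22 ± 1 °C, 80 ± 10% RH. Compound in acetone/water (1:4 v/v) with Tween 20 (0.4 mg mL-1) was sprayed on leaves until moist at 100 to 0.001 mg L-1. One day later leaves were inoculated with U. appendiculatus uredospores (1 × 10^5 spores mL-1), held 24 h at 22 ± 2 °C and 100% RH, then moved to the growth room. Scored at 6, 8 and 10 days as MIC.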

[2] = system: Pyrenophora teres; experiment: Antifungal activity against Pyrenophora teres assessed as inhibition of radial growth on potato dextrose; type: functional, organism-based
[3] = system: Fusarium graminearum; experiment: Antifungal activity against Fusarium graminearum assessed as inhibition of radial growth on potato dextrose; type: functional, organism-based
How it was run: (§1)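 Radial growth inhibition on potato dextrose or Czapek agar across 100-0.1 mg L-1. ED50 calculated for each compound.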

[4] = system: Podosphaera fuliginea; experiment: Fungicidal activity against Podosphaera fuliginea inoculated in […] placed in growth room after 24 hr incubation assessed as direct protection after 6 to 10 days; type: functional
[5] = system: Botrytis cinerea; experiment: Antifungal activity against Botryotinia fuckelianaassessed as inhibition of radial growth on potato dextrose; type: functional, organism-based; how it was run: as §1
[6] = system: Cercospora beticola; experiment: Antifungal activity against Cercospora beticola assessed as inhibition of radial growth on potato dextrose; type: functional, organism-based; how it was run: as §1
[7] = system: Bipolaris maydis; experiment: Antifungal activity against Cochliobolus heterostrophus assessed as inhibition of radial growth on potato dextrose; type: functional, organism-based; how it was run: as §1
[8] = system: Ustilago maydis; experiment: Antifungal activity against Ustilago maydis assessed as inhibition of radial growth on potato dextrose; type: functional, organism-based; settings: Mycosarcoma maydis
[9] = system: Oculimacula yallundae; experiment: Antifungal activity against Oculimacula yallundae assessed as inhibition of radial growth on potato dextrose; type: functional, organism-based; how it was run: as §1
[10] = system: Podosphaera fuliginea; experiment: Fungicidal activity against Podosphaera fuliginea inoculated in […] placed in growth room after 24 hr incubation assessed as disease cure after 24 hr of inoculation; type: functional
[11] = biological target: T1, Lanosterol 14-alpha demethylase (Mycosarcoma maydis) (UniProt P49602); experiment: Inhibition of 14alpha-demethylase Ustilago maydis ATCC 14826 assessed as reduction in ergosterol
T1 sequence (whole entry): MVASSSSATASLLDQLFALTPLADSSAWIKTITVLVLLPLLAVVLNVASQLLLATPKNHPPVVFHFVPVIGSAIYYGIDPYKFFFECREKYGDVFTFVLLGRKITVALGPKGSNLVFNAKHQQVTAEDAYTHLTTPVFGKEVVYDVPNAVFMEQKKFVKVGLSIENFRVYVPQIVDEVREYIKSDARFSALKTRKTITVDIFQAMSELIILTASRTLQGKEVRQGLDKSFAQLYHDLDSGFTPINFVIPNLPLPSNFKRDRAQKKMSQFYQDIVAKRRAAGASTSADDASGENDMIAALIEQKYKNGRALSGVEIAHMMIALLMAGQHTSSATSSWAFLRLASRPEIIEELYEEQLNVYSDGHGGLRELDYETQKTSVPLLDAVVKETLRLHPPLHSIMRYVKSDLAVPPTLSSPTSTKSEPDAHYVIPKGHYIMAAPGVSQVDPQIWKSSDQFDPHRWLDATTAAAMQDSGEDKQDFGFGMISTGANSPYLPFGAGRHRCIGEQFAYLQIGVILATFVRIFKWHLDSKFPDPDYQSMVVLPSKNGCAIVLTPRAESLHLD
How it was run: (§2)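 Actively growing broth cultures of U. maydis ATCC 14826 were incubated 18 h with increasing compound concentrations. Sterols were then extracted and analysed, and 14α-demethyl and 14α-methyl sterols quantified.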

[12] = biological target: T1, Lanosterol 14-alpha demethylase (Mycosarcoma maydis); experiment: Inhibition of 14alpha-demethylase Ustilago maydis ATCC 14826 assessed as reduction in ergosta-5,7-dien-3-ol; how it was run: as §2
[13] = biological target: T2, Lanosterol 14-alpha demethylase (Mycosarcoma maydis, UniProt P49602); experiment: Inhibition of 14alpha-demethylase Ustilago maydis ATCC 14826 assessed as reduction in 14alpha-methylfecosterol; settings: read-out: I50 (converted); how it was run: as §2
T2 sequence (P49602 whole entry): T1 sequence (whole entry)

[14] = system: Uromyces appendiculatus; experiment: Fungicidal activity against Uromyces appendiculatus inoculated in Phaseolus vulgaris placed in growth room after 24 hr incubation assessed as disease cure after 24 hr of inoculation; type: functional
How it was run: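 Bean rust curative test with the same plants, spray formulation (acetone/water 1:4 with Tween 20), 100 to 0.001 mg L-1 range and U. appendiculatus inoculum (1 × 10^5 spores mL-1). Compound applied 24 h after inoculation. Read-out expressed as MIC.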

| SMILES | MIC [1] [µg/mL] | EC50 [2] [µg/mL] | EC50 [3] [µg/mL] | MIC [4] [µg/mL] | EC50 [5] [µg/mL] | EC50 [6] [µg/mL] | EC50 [7] [µg/mL] | EC50 [8] [µg/mL] | EC50 [9] [µg/mL] | MIC [10] [µg/mL] | inhibition [11] | inhibition [12] | IC50 [13] [nM] | MIC [14] [µg/mL] |
| --- | --- | --- | --- | --- | --- | --- | --- | --- | --- | --- | --- | --- | --- | --- |
| C=C(Cn1cncn1)c1ccc(Cl)cc1Cl | 150 (≈ 590 µM) | 0.9 (≈ 3.54 µM) | 2.9 (≈ 11.4 µM) | 8 (≈ 31.5 µM) | 4.5 (≈ 17.7 µM) | 0.6 (≈ 2.36 µM) | 0.4 (≈ 1.57 µM) | 0.8 (≈ 3.15 µM) | 0.45 (≈ 1.77 µM) | 1 (≈ 3.94 µM) | – | – | – | – |
| Clc1ccc([C@@H](COCc2ccccc2)Cn2cncn2)c(Cl)c1 | 50 (≈ 138 µM) | 0.35 (≈ 0.966 µM) | 13 (≈ 35.9 µM) | 100 (≈ 276 µM) | 1.3 (≈ 3.59 µM) | 0.18 (≈ 0.497 µM) | 0.25 (≈ 0.69 µM) | 0.09 (≈ 0.248 µM) | 0.6 (≈ 1.66 µM) | – | – | – | – | – |
| Clc1ccc([C@H](COCc2ccccc2)Cn2cncn2)c(Cl)c1 | 50 (≈ 138 µM) | 0.5 (≈ 1.38 µM) | 18 (≈ 49.7 µM) | 80 (≈ 221 µM) | 3 (≈ 8.28 µM) | 0.16 (≈ 0.442 µM) | 0.25 (≈ 0.69 µM) | < 0.1 | 0.41 (≈ 1.13 µM) | – | – | – | – | – |
| C=CCOC[C@@H](Cn1cncn1)c1ccc(Cl)cc1Cl | 25 (≈ 80.1 µM) | 1.5 (≈ 4.8 µM) | 10 (≈ 32 µM) | 90 (≈ 288 µM) | 1.5 (≈ 4.8 µM) | < 0.1 | 0.18 (≈ 0.577 µM) | 0.09 (≈ 0.288 µM) | 0.28 (≈ 0.897 µM) | – | Active | Active | 897 | – |
| C=CCOC[C@H](Cn1cncn1)c1ccc(Cl)cc1Cl | 100 (≈ 320 µM) | 0.8 (≈ 2.56 µM) | 8.5 (≈ 27.2 µM) | 100 (≈ 320 µM) | 3 (≈ 9.61 µM) | 0.25 (≈ 0.801 µM) | 0.2 (≈ 0.641 µM) | 0.22 (≈ 0.705 µM) | 0.4 (≈ 1.28 µM) | – | Active | Active | 1990 | – |
| C#CCOCC(Cn1cncn1)c1ccc(Cl)cc1Cl (stereo unspecified) | > 100 | 1.4 (≈ 4.51 µM) | 25 (≈ 80.6 µM) | – | 3.6 (≈ 11.6 µM) | 0.3 (≈ 0.967 µM) | – | 0.5 (≈ 1.61 µM) | 0.5 (≈ 1.61 µM) | – | – | – | – | – |
| OCCCOCC(Cn1cncn1)c1ccc(Cl)cc1Cl (racemic) | > 200 | 8 (≈ 24.2 µM) | 75 (≈ 227 µM) | > 100 | 70 (≈ 212 µM) | 1.7 (≈ 5.15 µM) | 1.3 (≈ 3.94 µM) | 1 (≈ 3.03 µM) | 2.5 (≈ 7.57 µM) | – | – | – | – | – |
| Clc1ccc(C(COCc2ccccc2)Cn2cncn2)c(Cl)c1 (racemic) | 30 (≈ 82.8 µM) | 0.7 (≈ 1.93 µM) | 5 (≈ 13.8 µM) | 50 (≈ 138 µM) | 1.6 (≈ 4.42 µM) | 0.2 (≈ 0.552 µM) | 0.18 (≈ 0.497 µM) | 0.14 (≈ 0.386 µM) | 0.35 (≈ 0.966 µM) | – | – | – | – | 35 (≈ 96.6 µM) |
| O=[N+]([O-])c1ccc(COCC(Cn2cncn2)c2ccc(Cl)cc2Cl)cc1 (racemic) | 43 (≈ 106 µM) | 0.75 (≈ 1.84 µM) | > 200 | 10 (≈ 24.6 µM) | 2.8 (≈ 6.88 µM) | 0.09 (≈ 0.221 µM) | 0.15 (≈ 0.368 µM) | 0.08 (≈ 0.196 µM) | 0.18 (≈ 0.442 µM) | – | – | – | – | – |
| COc1ccc(COCC(Cn2cncn2)c2ccc(Cl)cc2Cl)cc1 (racemic) | 30 (≈ 76.5 µM) | 0.45 (≈ 1.15 µM) | 10 (≈ 25.5 µM) | 35 (≈ 89.2 µM) | 1 (≈ 2.55 µM) | 0.1 (≈ 0.255 µM) | 0.15 (≈ 0.382 µM) | 0.07 (≈ 0.178 µM) | 0.35 (≈ 0.892 µM) | – | – | – | – | 12 (≈ 30.6 µM) |
| CC(C)(C)c1ccc(COCC(Cn2cncn2)c2ccc(Cl)cc2Cl)cc1 (racemic) | 25 (≈ 59.8 µM) | 0.8 (≈ 1.91 µM) | 6.5 (≈ 15.5 µM) | 10 (≈ 23.9 µM) | 3.8 (≈ 9.08 µM) | 0.28 (≈ 0.669 µM) | 0.4 (≈ 0.956 µM) | 0.1 (≈ 0.239 µM) | 1.2 (≈ 2.87 µM) | 10 (≈ 23.9 µM) | – | – | – | – |
| Clc1ccc(COCC(Cn2cncn2)c2ccc(Cl)cc2Cl)c(Cl)c1 (racemic) | 30 (≈ 69.6 µM) | 0.35 (≈ 0.812 µM) | 12 (≈ 27.8 µM) | 10 (≈ 23.2 µM) | 1 (≈ 2.32 µM) | 0.18 (≈ 0.417 µM) | 0.28 (≈ 0.649 µM) | 0.09 (≈ 0.209 µM) | 0.65 (≈ 1.51 µM) | – | – | – | – | – |
